{
  "source": "ChEMBL document CHEMBL1772943",
  "about": "“Potent, selective, and orally available benzoisothiazolone phosphomannose isomerase inhibitors as probes for congenital disorder of glycosylation Ia” (J Med Chem, 2011)",
  "key": {"[1]": {"biological_target": "T1, Mannose-6-phosphate isomerase (Homo sapiens, UniProt P34949)", "T1 sequence (P34949 whole entry)": "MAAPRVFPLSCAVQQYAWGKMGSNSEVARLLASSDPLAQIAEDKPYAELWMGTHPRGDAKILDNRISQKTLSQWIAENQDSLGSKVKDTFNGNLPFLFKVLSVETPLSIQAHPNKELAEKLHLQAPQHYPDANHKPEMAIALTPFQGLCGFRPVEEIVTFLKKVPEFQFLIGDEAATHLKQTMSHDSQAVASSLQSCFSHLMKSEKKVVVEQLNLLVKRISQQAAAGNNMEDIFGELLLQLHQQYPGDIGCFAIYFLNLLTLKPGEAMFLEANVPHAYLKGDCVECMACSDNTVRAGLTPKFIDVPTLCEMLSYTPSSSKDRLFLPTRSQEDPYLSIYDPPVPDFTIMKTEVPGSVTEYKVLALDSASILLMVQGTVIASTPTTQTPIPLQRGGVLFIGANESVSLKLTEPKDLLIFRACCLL", "test": "Inhibition of human purified phosphomannose isomerase"}, "Phosphomannomutase 2": {"biological_target": "T2, Phosphomannomutase 2 (Homo sapiens, UniProt O15305)", "T2 sequence (O15305 whole entry)": "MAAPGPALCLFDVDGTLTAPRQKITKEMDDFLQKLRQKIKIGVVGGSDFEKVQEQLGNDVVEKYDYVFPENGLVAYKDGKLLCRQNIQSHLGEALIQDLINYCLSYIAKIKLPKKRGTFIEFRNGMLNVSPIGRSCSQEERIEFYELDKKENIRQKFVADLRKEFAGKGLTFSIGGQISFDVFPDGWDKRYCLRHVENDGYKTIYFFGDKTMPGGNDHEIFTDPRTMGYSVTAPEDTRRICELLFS", "test": "Inhibition of human purified PMM2"}, "[2]": {"test": "Solubility of the compound at pH 7.4", "format": "physicochemical", "details": "buffer"}, "[3]": {"test": "Metabolic stability of the compound in mouse plasma assessed as compound remaining at 10 uM after 3 hrs by LC/MS/MS analysis", "format": "ADME, cell-free", "details": "read-out: Stability", "summary_of_the_method": "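Fresh mouse plasma with test article at 10 μM, run in duplicate at 37 °C. Sampled at t=0 and t=3 h; % parent remaining quantified by LC/MS/MS.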"}, "[4]": {"test": "Metabolic stability of the compound in mouse liver microsomes assessed as compound remaining at 10 uM after 1 hr by LC/MS/MS analysis", "format": "ADME, Microsome", "details": "read-out: Stability", "summary_of_the_method": "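Mouse liver microsomes at 0.5 mg/ml, test article at 10 μM, duplicate, 37 °C. Aliquots at t=0 and t=1 h; % parent remaining by LC/MS/MS. Positive control phenacetin conversion to acetaminophen; negative control NADPH-deficient mixture.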"}, "Liver": {"system": "Liver", "test": "Metabolic stability of the compound in rat liver S9 fraction at 10 uM after 2 hrs by LCMS analysis in presence of GSH transferase", "format": "ADME, subcellular", "details": "s9, 2 h", "summary_of_the_method": "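The reaction was quenched by acetonitrile precipitation, and the supernatant was dried and reconstituted. Positive-ion electrospray LCMS tracked parent compound and GSH conjugates. Run in triplicate, with diclofenac as positive control.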"}, "HeLa": {"system": "HeLa", "test": "Cytotoxicity against human HeLa cells at 12.5 to 100 uM after 2 hrs", "format": "cell-based", "summary_of_the_method": "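HeLa cells at 70% confluency were preincubated with compound for 2 h at 37°C. They were then labelled with 50 μCi/mL ³H-mannose and 5 μCi/mL ³⁵S-Met/Cys for 1 h at 37°C, washed, and lysed in 10 mM Tris pH 7.4 with 1% NP-40. Proteins were precipitated with 10% TCA. ³⁵S incorporation read protein synthesis and toxicity; DMSO-treated cells served as the reference.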"}, "[5]": {"test": "Cmax in C57BL/6 mouse at 20 mg/kg, po", "format": "ADME, organism-based", "parameters": "dose 20 mg/kg, route oral", "details": "in vivo", "summary_of_the_method": "(§1)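 C57BL/6 mice, n=3 per dose, given single oral dose of 20 mg/kg (5 mg/kg IV arm run in parallel). Animals sacrificed for blood at 0.5, 1, 2, 4 and 6 hr after oral dosing; plasma separated by centrifugation, stored at -20°C, extracted with 2-fold excess acetonitrile, vortexed 3 min, centrifuged 15 min (7500g), supernatant quantified by LCMS.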"}, "[6]": {"test": "AUC (0 to t) in C57BL/6 mouse at 20 mg/kg, po", "format": "ADME, organism-based", "parameters": "dose 20 mg/kg, route oral", "details": "plasma", "summary_of_the_method": "as §1"}, "[7]": {"test": "Half life in C57BL/6 mouse at 20 mg/kg, po", "format": "ADME, organism-based", "parameters": "dose 20 mg/kg, route oral", "details": "in vivo", "summary_of_the_method": "(§2)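 C57BL/6 mice, n=3 per dose, dosed 5 mg/kg IV and 20 mg/kg PO. Blood collected at PO 0.5, 1, 2, 4, 6 hr and IV 10 min, 0.5, 1, 2, 4, 6 hr. Plasma separated by centrifugation, stored at -20°C, extracted with 2-fold excess acetonitrile (vortex 3 min, 15 min at 7500g), supernatant analysed by LCMS.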"}, "Mus musculus": {"system": "Mus musculus", "test": "Oral bioavailability in C57BL/6 mouse at 20 mg/kg", "format": "ADME, organism-based", "details": "in vivo", "summary_of_the_method": "as §2"}, "in vivo": {"test": "in vivo", "details": "C57BL/6, mouse, po, 20 mg/kg"}, "[8]": {"test": "Inhibition of human purified phosphomannose isomerase"}},
  "data": [
    {"compound": "Cc1ccc(C)c(N2Cc3ccccc3C2=O)c1", "values": [
      {"measurement": "IC50", "setting": "[1]", "result": "> 10", "unit": "µM"}
    ]},
    {"compound": "NC(=O)C1(NC(=O)CCCNc2ccc(Cl)cc2Cl)Cc2ccccc2C1", "values": [
      {"measurement": "IC50", "setting": "[1]", "result": 50, "unit": "µM"}
    ]},
    {"compound": "CN(C)c1ccc(-n2sc3ccccc3c2=O)cc1", "values": [
      {"measurement": "IC50", "setting": "[1]", "result": 1.9, "unit": "µM"},
      {"measurement": "IC50", "setting": "Phosphomannomutase 2", "result": 13.3, "unit": "µM"}
    ]},
    {"compound": "O=c1c2ccccc2sn1-c1ccc2ccccc2c1", "values": [
      {"measurement": "IC50", "setting": "Phosphomannomutase 2", "result": "> 20", "unit": "µM"}
    ]},
    {"compound": "Cc1ccc(C)c(-n2sc3cc(F)ccc3c2=O)c1", "values": [
      {"measurement": "solubility", "setting": "[2]", "result": 22.5, "unit": "µg/mL"},
      {"measurement": "remaining at 3 h, 10 µM", "setting": "[3]", "result": 48, "unit": "%"},
      {"measurement": "remaining at 1 h, 10 µM", "setting": "[4]", "result": 82.3, "unit": "%"},
      {"measurement": "IC50", "setting": "[1]", "result": 1, "unit": "µM"}
    ]},
    {"compound": "Cc1ccccc1-n1sc2cc(F)ccc2c1=O", "values": [
      {"measurement": "IC50", "setting": "Phosphomannomutase 2", "result": "> 20", "unit": "µM"}
    ]},
    {"compound": "Cc1ccc(C)c(-n2sc3ccc(F)cc3c2=O)c1", "values": [
      {"measurement": "solubility", "setting": "[2]", "result": 11, "unit": "µg/mL"},
      {"measurement": "remaining at 1 h, 10 µM", "setting": "[4]", "result": 81, "unit": "%"}
    ]},
    {"compound": "NC(=O)C1(NC(=O)CCCSc2ccc(Cl)cc2Cl)Cc2ccccc2C1", "values": [
      {"measurement": "IC50", "setting": "[1]", "result": 14, "unit": "µM"}
    ]},
    {"compound": "O=c1c2ccccc2sn1-c1ccc(C(F)(F)F)cc1", "values": [
      {"measurement": "IC50", "setting": "[1]", "result": "> 20", "unit": "µM"},
      {"measurement": "IC50", "setting": "Phosphomannomutase 2", "result": "> 20", "unit": "µM"}
    ]},
    {"compound": "O=c1c2cc(F)ccc2sn1-c1ccccc1F", "values": [
      {"measurement": "IC50", "setting": "Phosphomannomutase 2", "result": "> 20", "unit": "µM"}
    ]},
    {"compound": "COc1cccc(-n2sc3ccccc3c2=O)c1", "values": [
      {"measurement": "IC50", "setting": "Phosphomannomutase 2", "result": "> 10", "unit": "µM"}
    ]},
    {"compound": "Cc1ccc(C)c(-n2sc3ccccc3c2=O)c1", "values": [
      {"measurement": "IC50", "setting": "[1]", "result": 6.6, "unit": "µM"}
    ]},
    {"compound": "O=c1c2cc(F)ccc2sn1-c1ccc(Cl)cc1", "values": [
      {"measurement": "IC50", "setting": "Phosphomannomutase 2", "result": "> 20", "unit": "µM"}
    ]},
    {"compound": "O=c1c2cc(F)ccc2sn1-c1ccccc1", "values": [
      {"measurement": "solubility", "setting": "[2]", "result": 3.8, "unit": "µg/mL"},
      {"measurement": "remaining at 3 h, 10 µM", "setting": "[3]", "result": 99, "unit": "%"},
      {"measurement": "Stability", "setting": "Liver", "result": "Stable"},
      {"measurement": "remaining at 1 h, 10 µM", "setting": "[4]", "result": 85, "unit": "%"},
      {"measurement": "Activity", "setting": "HeLa", "result": "Non-toxic"},
      {"measurement": "IC50", "setting": "Phosphomannomutase 2", "result": "> 80", "unit": "µM"},
      {"measurement": "Cmax", "setting": "[5]", "result": 0.162, "unit": "µM"},
      {"measurement": "AUC(0-t)", "setting": "[6]", "result": 305, "unit": "nM·h"},
      {"measurement": "half-life", "setting": "[7]", "result": 1.3, "unit": "h"},
      {"measurement": "F", "setting": "Mus musculus", "result": 35, "unit": "%"},
      {"measurement": "Tmax", "setting": "in vivo", "result": 0.75, "unit": "h"}
    ]},
    {"compound": "O=c1c2ccccc2sn1-c1ccc(Cl)cc1", "values": [
      {"measurement": "IC50", "setting": "Phosphomannomutase 2", "result": "> 20", "unit": "µM"}
    ]},
    {"compound": "O=c1c2ccccc2sn1-c1cccc(I)c1", "values": [
      {"measurement": "IC50", "setting": "Phosphomannomutase 2", "result": "> 20", "unit": "µM"}
    ]},
    {"compound": "O=c1c2ccccc2sn1-c1cccc(C(F)(F)F)c1", "values": [
      {"measurement": "IC50", "setting": "Phosphomannomutase 2", "result": 13.9, "unit": "µM"}
    ]},
    {"compound": "CCOC(=O)c1ccc(-n2sc3ccccc3c2=O)cc1", "values": [
      {"measurement": "IC50", "setting": "Phosphomannomutase 2", "result": "> 20", "unit": "µM"}
    ]},
    {"compound": "NC(=O)C1(NC(=O)CCCOc2ccc(Cl)cc2Cl)Cc2ccccc2C1", "values": [
      {"measurement": "IC50", "setting": "[8]", "result": 40, "unit": "µM"}
    ]},
    {"compound": "Cc1cccc(-n2sc3ccccc3c2=O)c1", "values": [
      {"measurement": "IC50", "setting": "Phosphomannomutase 2", "result": "> 20", "unit": "µM"}
    ]},
    {"compound": "O=c1c2cc(F)ccc2sn1-c1cccc(F)c1", "values": [
      {"measurement": "IC50", "setting": "Phosphomannomutase 2", "result": "> 20", "unit": "µM"}
    ]},
    {"compound": "O=C1c2ccccc2SC1c1ccccc1", "note": "(stereo not drawn)", "values": [
      {"measurement": "IC50", "setting": "[1]", "result": "> 10", "unit": "µM"}
    ]},
    {"compound": "Cc1ccc(-n2sc3ccccc3c2=O)cc1", "values": [
      {"measurement": "IC50", "setting": "[1]", "result": 5.2, "unit": "µM"},
      {"measurement": "IC50", "setting": "Phosphomannomutase 2", "result": "> 20", "unit": "µM"}
    ]},
    {"compound": "O=c1c2cc(F)ccc2sn1-c1ccc(F)cc1", "values": [
      {"measurement": "IC50", "setting": "Phosphomannomutase 2", "result": "> 80", "unit": "µM"}
    ]},
    {"compound": "CN(C)c1cccc(-n2sc3ccccc3c2=O)c1", "values": [
      {"measurement": "IC50", "setting": "Phosphomannomutase 2", "result": "> 20", "unit": "µM"}
    ]},
    {"compound": "CC(C)(C)c1ccc(-n2sc3ccccc3c2=O)cc1", "values": [
      {"measurement": "solubility", "setting": "[2]", "result": 2.5, "unit": "µg/mL"},
      {"measurement": "remaining at 3 h, 10 µM", "setting": "[3]", "result": 10, "unit": "%"},
      {"measurement": "remaining at 1 h, 10 µM", "setting": "[4]", "result": 62, "unit": "%"},
      {"measurement": "Activity", "setting": "HeLa", "result": "Non-toxic"},
      {"measurement": "IC50", "setting": "Phosphomannomutase 2", "result": "> 20", "unit": "µM"}
    ]},
    {"compound": "O=c1c2ccccc2sn1-c1cccc(Cl)c1", "values": [
      {"measurement": "IC50", "setting": "Phosphomannomutase 2", "result": "> 20", "unit": "µM"}
    ]}
  ]
}
